Data reported in PMC6899483 (ChemMedChem, 2019).
Where “and” joins values, the source holds several entries; their conditions need not be identical. Equal entries are not always repeated.

Key:
Pf (3D7) = assay: Plasmodium falciparum screening; format: cell-based
Method in brief: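 Asexual intraerythrocytic P. falciparum 3D7 grown in expired human transfusion red cells. EC50 is reported with its 95% confidence interval, and n is the number of screening replicates.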

HepG2 = assay: mammalian cell growth inhibition assay; format: cell-based; details: Homo sapiens, HepG2, read-out: EC50 HepG2, mammalian cell counter-screen
Method in brief: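 HepG2 counter-screen values are EC50s, each with its number of screening replicates (n) and a 95% confidence interval.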

[1] = mouse microsomal clearance; format: in vitro ADME; details: mouse liver microsomes
Method in brief: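 Intrinsic clearance is measured in mouse liver microsomes and expressed as mL min−1 (g liver)−1.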

EC50 (Pf (3D7); Plasmodium falciparum, 3D7, read-out: EC50 Pf (3D7)): 7 nM | Mouse microsomal CLint [1]: > 50 mL min^−1 (g liver)^−1
Structure (SMILES): Cc1ccc(NC(C)(C)C(=O)Nc2ccc(F)c(Cl)c2)cc1S(=O)(=O)N1CCOCC1 [Compound 28, N-(3-chloro-4-fluorophenyl)-2-methyl-2-{[4-methyl-3-(morpholinosulfonyl)phenyl]amino}propanamide]
improvement in antimalarial potency relative to compound 1 (Pf (3D7); Pf (3D7)): ~20 fold and > 10 fold | EC50 (HepG2): > 25000 nM
